We go through 2 molecules from ChEMBL document CHEMBL4373712, “Bioactivatable Pseudotripeptidization of Cyclic Dipeptides To Increase the Affinity toward Oligopeptide Transporter 1 for Enhanced Oral Absorption: An Application to Cyclo(l-Hyp-l-Ser) (JBP485)” (J Med Chem, 2019).

A word on the half-life: it is the time needed for the level to fall by half in the phase considered. Higher therefore signals slow loss. One may read the IC50 as the midpoint of a concentration-inhibition curve.

Data set [1] addresses T1, Solute carrier family 22 member 3 (Homo sapiens, UniProt O75751).
T1 sequence (O75751 whole entry): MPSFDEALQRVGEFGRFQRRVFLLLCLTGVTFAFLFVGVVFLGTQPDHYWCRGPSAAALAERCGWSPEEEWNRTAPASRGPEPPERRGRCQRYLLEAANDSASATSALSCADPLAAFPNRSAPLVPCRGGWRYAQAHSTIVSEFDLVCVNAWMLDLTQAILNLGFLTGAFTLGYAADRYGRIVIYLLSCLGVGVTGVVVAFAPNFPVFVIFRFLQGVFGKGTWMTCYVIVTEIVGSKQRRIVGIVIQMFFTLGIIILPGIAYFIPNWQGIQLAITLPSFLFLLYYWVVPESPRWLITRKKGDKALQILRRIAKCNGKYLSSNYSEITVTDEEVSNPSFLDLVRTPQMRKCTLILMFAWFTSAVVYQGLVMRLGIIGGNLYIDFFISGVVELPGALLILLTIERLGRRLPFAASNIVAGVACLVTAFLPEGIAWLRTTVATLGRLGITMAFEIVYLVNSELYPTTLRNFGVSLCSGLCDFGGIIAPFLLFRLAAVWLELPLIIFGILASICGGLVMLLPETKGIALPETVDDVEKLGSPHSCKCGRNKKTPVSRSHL
As to the kind of experiment: Substrate activity at OCT3 in human Caco2 cells assessed as protein-mediated drug uptake at 0.5 mM measured after 10 mins in absence of OCT1 substrate metformin by UPLC-MS/MS analysis. It counts as ADME, cell-based. The note with it: caco-2, 10 min, 500 µM. The method in brief: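 Caco-2 cells in 24-well plates took up 0.5 mM compound for 10 min at 37 °C, with or without 50 mM captopril ([…]) or metformin (OCT1-3 substrate). Cells were washed in ice-cold PBS and homogenised in water; lysate protein was measured and drug assayed by UPLC-MS/MS. n=3.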

Data set [2] concerns the target T2, Solute carrier family 15 member 1 (Rattus norvegicus, UniProt P51574).
T2 sequence (P51574 whole entry): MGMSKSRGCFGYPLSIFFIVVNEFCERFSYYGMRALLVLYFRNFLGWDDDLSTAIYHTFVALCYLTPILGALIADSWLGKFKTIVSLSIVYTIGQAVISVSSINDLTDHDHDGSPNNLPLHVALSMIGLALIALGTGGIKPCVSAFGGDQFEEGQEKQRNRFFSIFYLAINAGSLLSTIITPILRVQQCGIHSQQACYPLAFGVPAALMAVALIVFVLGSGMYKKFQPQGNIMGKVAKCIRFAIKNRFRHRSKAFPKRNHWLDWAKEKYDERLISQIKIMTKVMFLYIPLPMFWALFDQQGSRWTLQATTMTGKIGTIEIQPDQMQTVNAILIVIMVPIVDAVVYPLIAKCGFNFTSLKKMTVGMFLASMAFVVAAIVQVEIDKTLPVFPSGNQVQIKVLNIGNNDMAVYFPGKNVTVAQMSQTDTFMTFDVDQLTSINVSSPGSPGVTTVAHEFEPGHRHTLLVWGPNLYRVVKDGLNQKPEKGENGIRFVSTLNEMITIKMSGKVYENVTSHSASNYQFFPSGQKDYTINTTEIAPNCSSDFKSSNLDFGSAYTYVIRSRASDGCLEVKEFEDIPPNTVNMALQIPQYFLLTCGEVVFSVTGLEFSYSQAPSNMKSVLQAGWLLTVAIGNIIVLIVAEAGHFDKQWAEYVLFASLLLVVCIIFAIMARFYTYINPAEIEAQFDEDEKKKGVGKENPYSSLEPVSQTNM
As to the kind of experiment: Ratio of compound effect for substrate activity at PEPT1 in Sprague-Dawley rat jejunum assessed as effective permeability in absence of non-metabolized PEPT1 substrate Gly-Sar to compound effect for substrate activity at PEPT1 in Sprague-Dawley rat jejunum assessed as effective permeability in presence of non-metabolized PEPT1 substrate Gly-Sar. It counts as ADME.

Data set [3] concerns the target T3, Solute carrier family 15 member 1 (Homo sapiens, UniProt P46059).
T3 sequence (P46059 whole entry): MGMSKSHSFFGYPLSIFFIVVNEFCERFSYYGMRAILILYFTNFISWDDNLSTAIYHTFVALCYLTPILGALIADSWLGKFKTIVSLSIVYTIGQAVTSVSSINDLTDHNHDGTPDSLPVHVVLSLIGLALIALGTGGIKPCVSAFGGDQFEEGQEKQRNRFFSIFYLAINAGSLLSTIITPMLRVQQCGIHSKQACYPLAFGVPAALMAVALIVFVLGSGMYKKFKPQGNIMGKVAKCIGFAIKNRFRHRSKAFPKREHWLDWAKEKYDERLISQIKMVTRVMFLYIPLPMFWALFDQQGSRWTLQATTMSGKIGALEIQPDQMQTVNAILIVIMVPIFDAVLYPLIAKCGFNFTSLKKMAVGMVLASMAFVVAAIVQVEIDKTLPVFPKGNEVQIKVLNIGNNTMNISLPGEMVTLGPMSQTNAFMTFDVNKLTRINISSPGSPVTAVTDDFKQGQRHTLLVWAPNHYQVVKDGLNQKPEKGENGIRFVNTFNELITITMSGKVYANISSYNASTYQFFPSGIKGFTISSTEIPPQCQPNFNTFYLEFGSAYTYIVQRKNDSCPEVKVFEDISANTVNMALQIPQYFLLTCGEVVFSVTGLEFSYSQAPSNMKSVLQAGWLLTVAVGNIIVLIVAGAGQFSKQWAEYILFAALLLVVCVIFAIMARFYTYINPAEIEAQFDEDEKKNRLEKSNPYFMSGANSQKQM
Briefly: Substrate activity at PEPT1 in human Caco2 cells assessed as protein-mediated drug uptake at 0.5 mM measured after 10 mins in pH 6 HBSS buffer by UPLC-MS/MS analysis. It counts as ADME, cell-based. The note with it: caco-2, pH 6, 10 min, 500 µM. A digest of the protocol: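 Caco-2 cells incubated 10 min with 0.5 mM compound in HBSS at pH 6.0 or pH 7.4, washed three times in ice-cold PBS pH 7.4, homogenised. Protein by DC assay; drug by UPLC-MS/MS; n=3.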

Data set [4] can be described thus: Half life in Sprague-Dawley rat liver homogenates at 5 mM by HPLC analysis. The data set is classed as ADME, tissue-based. A digest of the protocol: (§1)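 Jejunum and liver homogenates from male SD rats in pH 7.4 PBS, adjusted to 200 µg/mL protein, and rat plasma. Each incubated with compound at 5 mM at 37 °C.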
For data set [5], the target named is T3, Solute carrier family 15 member 1. Briefly: Substrate activity at PEPT1 in human Caco2 cells assessed as inhibition of Gly-Sar uptake measured after 10 mins by UPLC-MS/MS analysis. The data set is classed as cell-based. A digest of the protocol:
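Caco-2 cells with 0.5 mM Gly-Sar probe substrate and competitor at 0.5–50 mM. IC50 by nonlinear fitting; n=3.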

Data set [6] can be described thus: Half life in pH 7.2 phosphate buffer at 5 mM by HPLC analysis. The data set is classed as physicochemical. The method in brief:
(§2)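 Compound at 5 mM in 0.1 M HCl, pH 4.5 acetate buffer, pH 5.8/6.8/7.2 phosphate buffers, SGF (pH 1.2) and SIF (pH 6.8), prepared per Chinese Pharmacopoeia. Samples taken at 0-20 h and analyzed by HPLC-UV. k = 2.303×slope of log C versus time; t1/2 = 0.693/k.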

Data set [7] is described as follows: Half life in pH 1.2 simulated gastric fluid at 5 mM by HPLC analysis. The data set is classed as ADME. A digest of the protocol: as §2
The nature of data set [8]: Half life in Sprague-Dawley rat intestinal homogenates at 5 mM by HPLC analysis. The data set is classed as ADME, tissue-based, Intestine. A digest of the protocol:
as §1

As for `O=C1N[C@@H](CO)C(=O)N2C[C@H](O)C[C@@H]12`, the Drug uptake entry in data set [1] is “Not Active”; in data set [3] it was “Active”. Also, the Ratio in data set [2] came to 2.5. For the same molecule, the half-life at 5000 µM in data set [4], in data set [6], in data set [7] and in data set [8] was more than 20 h in each case. Also, in data set [5], the IC50 is 18.2 mM.

As for `CC(C)[C@H](N)C(=O)OC[C@@H]1NC(=O)[C@@H]2C[C@@H](O)CN2C1=O`, the Drug uptake result in data set [1] is recorded as “Not Active”; in data set [3] it was “Active”. Also, the Ratio in data set [2] is 6.8. In addition, the half-life at 5000 µM in data set [4] is 0.86 h; in data set [6], 5.5 h; in data set [7] it was more than 20 h; in data set [8], less than 0.16 h. Also, in data set [5], the IC50 was determined as 2.9 mM.
